Shown are actives, neighbours in structure and some others; about 1.4% of the full set was active somewhere.
H9c2 protect: myocardial damage modulation in H9c2 cells; actives 0.63% (n = 360,000); protection from H2O2 cell death, % at 20 µM; H9c2 cardiomyocytes, H2O2 injury protection, ATPLite, 2 h; AID 588492;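 active = compounds giving at least 50% protection of heart cells from peroxide-induced death in the single-dose screen, raw or plate-pattern-corrected value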
DDE Tn7 FP inh: disrupts Tn7 cyclic peptide binding to fibrin D-Dimer-E complex. FP displacement of FITC-Tn7 peptide from fibrin DD(E); 0% = median of compound wells per plate. inhibition, % at 8.3 µM. actives 0.13% (n = 370,000). AID 720508;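 active = inhibition above the mean of compounds falling within the control limits plus 3 SD of them, cut at about 14% in these data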
Target sequence (P02675 whole entry, looked up): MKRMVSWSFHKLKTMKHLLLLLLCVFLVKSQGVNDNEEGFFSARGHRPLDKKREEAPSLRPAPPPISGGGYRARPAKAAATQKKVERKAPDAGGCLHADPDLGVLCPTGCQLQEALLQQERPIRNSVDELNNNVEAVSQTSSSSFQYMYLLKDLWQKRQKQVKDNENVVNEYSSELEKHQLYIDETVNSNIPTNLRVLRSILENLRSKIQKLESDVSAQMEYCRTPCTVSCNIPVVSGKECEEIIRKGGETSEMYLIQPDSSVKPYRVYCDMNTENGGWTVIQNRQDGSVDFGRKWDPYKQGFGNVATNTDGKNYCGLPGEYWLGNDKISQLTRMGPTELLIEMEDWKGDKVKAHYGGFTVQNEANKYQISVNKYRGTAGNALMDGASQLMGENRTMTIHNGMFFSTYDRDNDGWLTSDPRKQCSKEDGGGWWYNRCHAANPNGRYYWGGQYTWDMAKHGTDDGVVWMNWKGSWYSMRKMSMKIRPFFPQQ
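system = human fibrin DD(E) protein | quantity = DD(E) 2 µM final | medium = Tris/NaCl/CaCl2 buffer, pH 7.8 | also added = labelled Tn7 tracer, 0.1 µM | compound dosing = single point at 8.3 µM | timing = compound with protein 10 min, then 3 h after probe, room temperature | signal = FP measurement | benchmarks = Aha-Tn7 high control | repeats = one replicate per compound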
MT1-MMP act inh: blocks activation of human MT1-MMP; HT1080 RFP-PRO-GFP cells, GFP/RFP ratio fluorescence, overnight; percent of plate control window, DMSO zero; GFP/RFP ratio change, % at 20 µM; AID 651647; actives 0.061% (n = 360,000);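 active = GFP/RFP ratio change of at least 30% with cell ATP level not reduced by more than half and red fluorescence within 50% of control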
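Assay system: RFP-PRO-GFP reporter HT1080 cells; read-out basis: GFP/RFP fluorescence ratio; benchmarks: DMSO wells and RFP-L50D-GFP cells; doses: 20 µM single dose, 1% DMSO; schedule: overnight cell settling, then overnight compound exposure, 37 °C, 5% CO2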
Tn6 DDE FP: disrupts Tn6 cyclic peptide binding to fibrin D-Dimer-E complex | P02675 | Fibrin DD(E) TRITC-Tn6 fluorescence polarization displacement | inhibition, % at 8.3 µM | actives 0.21% (n = 370,000) | AID 720509;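 active = inhibition above a per-campaign cutoff: mean of compounds within control limits plus 3 SD, cut at about 15% in these data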
DAGLB inhibitor: diacylglycerol lipase beta (human) inhibition | actives 0.059% (n = 340,000) | inhibition, % at 5.17 µM | HEK293T DAGLB membrane lysate, EnzChek fluorogenic substrate | Q8NCG7; in the data active = inhibition above about 34%
TAG inh: reduces triacylglycerol accumulation in H9c2 cells; inhibition, % at 12.5 µM; Nile Red lipid (TAG) fluorescence; cells loaded with 200 µM oleic acid; actives 0.66% (n = 230,000); AID 651582;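 active = pattern-corrected inhibition of lipid staining of at least 50% with the nuclear-stain viability signal not falling by more than 50%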
Each line names hits and unclear results; the compound was inactive in the other large screens.

COC(=O)C[C@@H]1CC[C@@H]2[C@@H](COc3ccc(NC(=O)c4ccc(F)cc4)cc3C(=O)N2C)O1	none (no result: H9c2 protect, MT1-MMP act inh, DAGLB inhibitor, TAG inh)
COc1ccc(-c2cc(C(=O)Nc3ccccc3N3CCOCC3)c3ccccc3n2)cc1OC	H9c2 protect 61.7
CN(CC(=O)Nc1c(Cl)cccc1Cl)C(=O)Cn1[nH]c(=O)c2ccccc2c1=O	H9c2 protect 76
Cc1ccc(NC(=O)c2cc(-c3cccs3)nc3ccccc23)nc1	H9c2 protect 64.1
O=C(N/N=C/c1ccc(Cl)cc1Cl)c1ccc2nc[nH]c2c1	none (no result: TAG inh)
N#Cc1cccc(NC(=O)OC2CCC23CCC(c2ccccc2)CC3)c1 (centres undefined)	none (no result: H9c2 protect, MT1-MMP act inh, DAGLB inhibitor, TAG inh)
O=C(CCc1nc2ccccc2c(=O)[nH]1)Nc1ccc(F)c([N+](=O)[O-])c1	H9c2 protect 50
Cc1c(NC(=O)Cn2[nH]c(=O)c3ccccc3c2=O)c(=O)n(-c2ccccc2)n1C	H9c2 protect 64
CCOC(=O)C1=C(COC(=O)/C=C/c2ccc(Cl)cc2)NC(=O)NC1C (centres undefined)	none
CCN(Cc1cn(Cc2ccccc2)nn1)S(=O)(=O)c1ccc(N2CCCC2)cc1Br	none (no result: H9c2 protect, MT1-MMP act inh, DAGLB inhibitor, TAG inh)
Cc1cccc(NC(=O)c2cc(-c3ccco3)nc3ccccc23)n1	H9c2 protect 60.7
COc1cc(NC(=O)c2ccccc2)c(C)cc1NC(=O)CSc1nnc(-c2ccco2)n1Cc1ccco1	none (no result: H9c2 protect, MT1-MMP act inh, DAGLB inhibitor, TAG inh)
CCOc1cc(/C=C(\C#N)C(=O)Nc2ccc(S(N)(=O)=O)cc2)ccc1OCCN1CCOCC1	H9c2 protect 56
Cc1ccc(NC(=O)c2oc3ccc(S(=O)(=O)N4CCOCC4)cc3c2C)cc1C	none (no result: TAG inh)
CCOc1ccc(N(CC(=O)NCCSc2ccccn2)S(=O)(=O)c2ccc(Cl)cc2)cc1	none (no result: TAG inh)
COc1ccc2[nH]cc(C(=O)CN3CC(C)CC(C)C3)c2c1 (centres undefined)	none (no result: TAG inh)
COC(=O)C1CN(Cc2ccc(OC)cc2)CCS(=O)(=O)N1Cc1cn(Cc2ccc(F)cc2)nn1 (centres undefined)	none (no result: H9c2 protect, MT1-MMP act inh, DAGLB inhibitor, TAG inh)
CC(=O)c1ccc(-c2ccc(C(=O)Nc3nc(-c4ccccn4)cs3)o2)cc1	H9c2 protect 99.2
O=C(COc1ccc(F)cc1)Nc1nc(-c2ccccn2)cs1	H9c2 protect 58.7
CC(=O)CC[C@@H]1CC[C@]2(CCCN(S(C)(=O)=O)C2)O1	none (no result: H9c2 protect, MT1-MMP act inh, DAGLB inhibitor, TAG inh)
COc1ccc(-c2cc(C(=O)NNC(=O)c3csc(N4CCOCC4)n3)c3ccccc3n2)cc1	H9c2 protect 52.3
COc1ccc2oc(C(=O)Nc3ccccc3N3CCOCC3)c(C)c2c1	none
CCOC(=O)[C@]12CCC=C1N(CCC1=CCCCC1)C(=O)[C@H](CC(=O)N1CCOCC1)C2	none (no result: H9c2 protect, DAGLB inhibitor, TAG inh)
CCOC(=O)[C@]12CCCCC/C=C\1N(Cc1ccc(OC)cc1)C(=O)[C@H]2CC(=O)NCc1ccccc1	none (no result: H9c2 protect, MT1-MMP act inh, DAGLB inhibitor, TAG inh)
Cc1ccc(-c2nnc3ccc(SCC(=O)N4CCc5ccccc54)nn23)cc1	none
C=CCc1cccc(/C=N/NC(=O)c2ccc3nc[nH]c3c2)c1O	H9c2 protect 50 (no result: TAG inh)
CCOc1ccc(N(CC(=O)N/N=C/c2ccccn2)S(=O)(=O)c2ccc(Cl)cc2)cc1	H9c2 protect 56.2
O=C(Nc1ccc(N2CCOCC2)cc1)Nc1ccc2nc(-c3ccco3)c(-c3ccco3)nc2c1	H9c2 protect 63.2 (no result: TAG inh)
Cc1ccc(N2CN(S(=O)(=O)c3cccc([N+](=O)[O-])c3)c3nc4ccccc4nc32)cc1	none
COc1ccc2oc(C(=O)Nc3ccc(N4CCOCC4)cc3)c(C)c2c1	H9c2 protect 55.8
CN(C)c1ccc(C(C(=O)NCc2ccccc2)N(Cc2ccco2)C(=O)c2snc(C(N)=O)c2N)cc1 (centres undefined)	H9c2 protect 78 (no result: TAG inh)
Cc1[nH]n(-c2ccccc2)c(=O)c1C=Nc1ccc2[nH]c(=O)[nH]c2c1	H9c2 protect 55 (no result: TAG inh)
COc1cccc(NC(=O)c2oc3ccc(S(=O)(=O)N4CCOCC4)cc3c2C)c1	H9c2 protect 84.8
COC(=O)C(C(=O)OC)C1OC23CN(S(=O)(=O)c4ccc(C)cc4)C=CC2(C)C3c2ccccc21 (centres undefined)	none (no result: H9c2 protect, MT1-MMP act inh, DAGLB inhibitor, TAG inh)
CCc1ccc(/C=N/NC(=O)c2cc(-c3ccncc3)nc3ccccc23)s1	none

Screens as filed in PubChem.
